According to ChEMBL document CHEMBL4052824, “Interfering with HuR-RNA Interaction: Design, Synthesis and Biological Characterization of Tanshinone Mimics as Novel, Effective HuR Inhibitors” (J Med Chem, 2018):
Active and inactive are the calls of the source. The calls are words filed in the database; no cut-off is given here.

Assays:
ELAV-like protein 1 [1] = target: T1, ELAV-like protein 1 (Homo sapiens, UniProt Q15717); test: Binding affinity to human full length recombinant HuR expressed in Escherichia coli […] assessed as inhibition of interaction with 5'-DY681-labeled AU-rich RNA probe at 5 uM after 30 mins by REMSA
Procedure, shortened: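 Non-denaturing, non-cross-linked REMSA: full-length recombinant His-tagged HuR (E. coli-expressed) in at least 10-fold excess incubated 30 min with 75 fmol 5′-DY681-labeled AU-rich RNA probe plus DMSO or compound at 5 μM; reduction of shifted probe band scored qualitatively.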

PANC-1 [2] = test: Cytotoxicity against human PANC1 cells assessed as decrease in cell viability after 72 hrs by OZBlue assay; details: PANC-1, 72 h
MDA-MB-231 [3] = test: Cytotoxicity against human MDA-MB-231 cells assessed as decrease in cell viability after 72 hrs by OZBlue assay; details: MDA-MB-231, 72 h
MCF7 [4] = test: Cytotoxicity against human MCF7 cells assessed as decrease in cell viability after 72 hrs by OZBlue assay; details: MCF7, 72 h
ELAV-like protein 1 [5] = target: T1, ELAV-like protein 1; test: Change in HuR localization from nucleus to cytoplasm in human MCF7 cells at 1 uM after 3 hrs by DAPI staining-based immunofluorescence method; type: cell-based
Procedure, shortened: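 MCF7 cells, 8.000/well, treated 3 h alongside DMSO control, then fixed in 3.7% PFA for 15 min at RT. Permeabilised 10 min (200 mM sucrose, 0.2% Triton X-100) and blocked 15 min in 2% BSA. Stained with anti-HuR (1:250), Alexa 594 secondary (1:500) and DAPI (1.5 μg/mL). Imaged at 40×, 13 fields/well. Read-out: nuclear/cytoplasmic HuR ratio, mean of single cells per well.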

ELAV-like protein 1 [6] = target: T1, ELAV-like protein 1; test: Binding affinity to human full length recombinant His-tagged HuR expressed in Escherichia coli […] assessed as inhibition of interaction with single-strand Bi-AU RNA probe by AlphaScreen assay
PANC-1 [7] = test: Antimigratory activity in human PANC1 cells at 5 to 20 uM after 24 to 48 hrs by scratch assay; type: functional, cell-based
Procedure, shortened: (§1)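 Scratch assay: monolayers in DMEM with 10% FBS wounded with a pipette tip, then treated with DMSO or compound; the same field imaged at 0, 24 and 48 h at 5× magnification and residual open wound area measured. Student t test.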

MDA-MB-231 [8] = test: Antimigratory activity in human MDA-MB-231 cells at 5 to 20 uM after 24 to 48 hrs by scratch assay; type: functional, cell-based; procedure, shortened: as §1
MCF7 [9] = test: Downregulation of RPLP0 mRNA expression in human MCF7 cells at 5 uM after 6 hrs by qRT-PCR method; type: functional, cell-based
Procedure, shortened: (§2)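 MCF7 cells treated with 5 μM compound or DMSO for 6 h. Total RNA extracted, transcript levels measured by qRT-PCR and normalized to RNA18s. Biological triplicate, mean ± SD, t test versus control.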

[10] = Binding affinity to TNF AU-rich elements (unknown origin) at 10 uM by CD spectroscopic method
Procedure, shortened: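 Circular dichroism of TNF-ARE RNA (10 μM final) with compound (10 μM) in 10 mM sodium phosphate, pH 7.3. Spectra were recorded at 240–350 nm and 100 nm/min. The spectrum of compound alone (10 μM) in the same buffer was subtracted, and Δε was plotted to judge any change in RNA conformation.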

[11] = Binding affinity to 5'-DY681-labeled AU-rich RNA probe (unknown origin) at 5 uM after 30 mins by REMSA
Procedure, shortened: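 Non-denaturing, non-cross-linked gel-shift assay: 75 fmol of 5′-DY681-labeled AU-rich RNA probe incubated 30 min with compound at 5 μM, with DMSO as control. The probe was read by its fluorescent label to detect a shift or loss of the free RNA band.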

MCF7 [12] = test: Downregulation of HPRT1 mRNA expression in human MCF7 cells at 5 uM after 6 hrs by qRT-PCR method; type: functional, cell-based; procedure, shortened: as §2

T1 sequence (Q15717 whole entry): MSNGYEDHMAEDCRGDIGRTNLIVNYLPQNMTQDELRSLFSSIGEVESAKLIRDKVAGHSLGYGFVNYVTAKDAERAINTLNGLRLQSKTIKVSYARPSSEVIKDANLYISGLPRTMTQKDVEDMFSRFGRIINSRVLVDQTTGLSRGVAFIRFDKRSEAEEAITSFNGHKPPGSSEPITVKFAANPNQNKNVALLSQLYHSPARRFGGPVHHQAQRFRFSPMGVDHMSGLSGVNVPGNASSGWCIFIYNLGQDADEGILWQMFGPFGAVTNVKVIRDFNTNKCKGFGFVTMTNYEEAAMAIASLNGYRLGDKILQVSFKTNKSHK

Row | SMILES | IC50 (PANC-1 [2]) | IC50 (MDA-MB-231 [3]) | IC50 (MCF7 [4]) | Ki (ELAV-like protein 1 [6]) | other results
1 | Cc1ccccc1-c1cn(S(=O)(=O)c2ccccc2)c2c1C(=O)C(=O)C=C2 | 25.9 µM | 47.2 µM | 58.5 µM |  | inhibition (ELAV-like protein 1 [1]): Active
2 | Cc1cccc2c3c(ccc12)C1=C(C(=O)C3=O)[C@@H](C)CO1 [DIHYDROTANSHINONE I] | 2.91 µM | 8.99 µM | 3.73 µM | 0.05 µM | Activity (ELAV-like protein 1 [5]): inactive
3 | O=C1C=C(Sc2ccccc2)c2c(c(-c3ccccc3)cn2S(=O)(=O)c2ccccc2)C1=O | 24.9 µM | 23.8 µM | 28.7 µM |  | inhibition (ELAV-like protein 1 [1]): Active
4 | COc1cccc(-c2cn(S(=O)(=O)c3ccccc3)c3c2C(=O)C(=O)C=C3)c1 |  |  |  | > 0.2 µM | 
5 | O=C1C(=O)c2c(-c3ccccc3)cn(S(=O)(=O)c3ccccc3)c2C2=C1C1C=CC2CC1 (stereo unspecified) |  |  |  | > 0.3 µM | 
6 | O=C1C=Cc2c(c(-c3ccccc3)cn2S(=O)(=O)c2cccc([N+](=O)[O-])c2)C1=O |  |  |  | > 0.1 µM | 
7 | O=C1C=Cc2c(c(-c3ccccc3)cn2S(=O)(=O)c2cccc(F)c2)C1=O |  |  |  | > 0.1 µM | 
8 | O=C(O)Cc1ccc(SC2=CC(=O)C(=O)c3c(-c4ccccc4)cn(S(=O)(=O)c4ccccc4)c32)cc1 |  |  |  |  | inhibition (ELAV-like protein 1 [1]): Active
9 | COc1ccc(-c2cn(S(=O)(=O)c3ccccc3)c3c2C(=O)C(=O)C=C3)cc1 |  |  |  | > 0.2 µM | 
10 | O=C1C=C(c2ccccc2)c2c(c(-c3ccccc3)cn2S(=O)(=O)c2ccccc2)C1=O |  |  |  | > 0.1 µM | 
11 | O=C1C=Cc2c(c(-c3ccccc3)cn2S(=O)(=O)c2ccccc2)C1=O | 26.5 µM | 24.2 µM | 32.7 µM |  | Activity (PANC-1 [7]): Active; Activity (MDA-MB-231 [8]): Active; Activity (MCF7 [9]): inactive; Activity [10]: inactive; Activity [11]: inactive; Activity (MCF7 [12]): inactive
12 | COc1ccc(SC2=CC(=O)C(=O)c3c(-c4ccccc4)cn(S(=O)(=O)c4ccccc4)c32)cc1 | 13.6 µM | 14.3 µM | 23.5 µM |  | 
13 | O=C1C=Cc2c(c(-c3ccccc3)cn2S(=O)(=O)c2ccc([N+](=O)[O-])cc2)C1=O |  |  |  |  | inhibition (ELAV-like protein 1 [1]): Active
14 | CC1=CC(=O)C(=O)c2c(-c3ccccc3)cn(S(=O)(=O)c3ccccc3)c21 |  |  |  | > 0.2 µM | 
15 | CN(C)c1ccc(-c2cn(S(=O)(=O)c3ccccc3)c3c2C(=O)C(=O)C=C3)cc1 |  |  |  | > 0.1 µM | 
16 | O=C1C=C(c2ccc([N+](=O)[O-])cc2)c2c(c(-c3ccccc3)cn2S(=O)(=O)c2ccccc2)C1=O |  |  |  | > 0.1 µM | 
